The EternaBench riboswitch data

System: MS2 coat protein
Assay: apparent Kd, MS2 coat protein; higher = weaker binding; RNA-MaP array; FMN 200 µM where present
How it was run: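 Designs were transcribed by stalled E. coli RNA polymerase on Illumina sequencing-chip clusters. They were titrated with SNAP-549-labelled MS2 coat protein from 0.7 or 1.5 nM, doubling to 3 µM, without and then with constant ligand. Buffer: 100 mM Tris-HCl pH 7.5, 80 mM KCl, 4 mM MgCl2, BSA, DTT, yeast tRNA, Tween-20. Green signal was normalised to red-channel RNA signal and control-cluster median Fmax. Apparent Kd is the median of filtered per-cluster binding-curve fits.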

[1] = designed as: ON switch for flavin mononucleotide, no ligand
[2] = ligand present: flavin mononucleotide, designed as: ON switch for flavin mononucleotide
[3] = designed as: OFF switch for flavin mononucleotide, no ligand
[4] = ligand present: flavin mononucleotide, designed as: OFF switch for flavin mononucleotide

| Sequence | apparent Kd [1] [nM] | apparent Kd [2] [nM] | apparent Kd [3] [nM] | apparent Kd [4] [nM] |
| --- | --- | --- | --- | --- |
| GUAUAUACGUGGUACAUGAGGAUCACCCAUGUGUCUUUACAUGAGGAUAUGGAUUCUAAUUGGAUCCAGAAGGCAUGUAUAUAC | 73.1 | 27 |  |  |
| GUAUAUCACUUAGGAUAUCUGUAAUUUAUUGAAACAUGAGGAUCACCCAUGUUCAUAAAUUUAUAGGAGAAGGGAGUGAUAUAC | 4.19 | 4.24 |  |  |
| GUAUCGUAUGUGAGGAUAUAUUUGUCCUUGGAUUUGUAGAAGGCACAUGAGGAUCACCCAUGUCCUAGUGGUCC |  |  | 35.1 | 34.9 |
| GUAUCUUACUGAGGAUAUUUACGAUUAGUGUAGACAUGAGGAUCACCCAUGUGGCGUUAGUCACGGGAGAAGGCAGUUUGAUAC | 82.5 | 21.3 |  |  |
| GUAUCUUAUGAGAAGGCGAUCAUGAAACAUGAUCGAGGAUAUCAUGUAAACAUGAGGAUCACCCAUGUAUGGGUAUUAUGGUAC | 179 | 71.9 |  |  |
| GUAUGAAAUACAGGAUAUGUUAGUUUUAAGUGUAUUGGUUAUUACUUAAUUACAGAAGGGUAUUACAUGAGGAUCACCCAUGUA | 16.5 | 10.8 |  |  |
| GUAUGAGCGAUAGGAUAUACUGGGAUUGAAUGGGUAGAAGGAUUUCUAGUGGGAAAGACAUGAGGAUCACCCAUGUCGCGGACC | 37.9 | 35.4 |  |  |
| GUAUGGAGUACAGGAUAUGUAAGUUUUAAGUGUAUUGGUUAUUACUUAAUUACAGAAGGGUAUUACAUGAGGAUCACCCAUGUA | 12.8 | 9.5 |  |  |
| GUAUUAAAGAUCCAUUUAUACAACAUGAGGAUCACCCAUGUGCAGGAUAUCGUGUGUUUUUUAUUCGAGAAGGGCAAAUUCAUU |  |  | 37 | 85.2 |
| GUAUUAAAGAUCCAUUUUUACAACAUGAGGAUCACCCAUGUGCAGGAUAUCGUGUGUUUUAUAUUCGAGAAGGGCAAAUUCAUU |  |  | 51.8 | 109 |
| GUCACCCGAUGAGGAUAUGCACAUGAGGAUCACCCAUGUGACCUCAUCGUGCCGGGAAGCCGGCUGCAGAAGGCAUUGAGGGAU |  |  | 7.76 | 7.25 |
| GUCAGACGAGGAUAUAGAUUUAAGUACAUGAGGAUCACCCAUGUACAUAUGUAUUUAGAUUUAGAAGGCGUCUGAC |  |  | 28.2 | 31.6 |
| GUCAGACGAGGAUAUAGAUUUGAUAACAUGAGGAUCACCCAUGUGAUCGAUAGAUCAGAUUUAGAAGGCGUCUGAC |  |  | 410 | 458 |
| GUCAGCUCGUGAGGAUAUACAACACUGCUUCGGAAGUGUAUUAAGAUCACAUGAGGAUCACCCAUGUAGAAGGCACGAGCUGAU |  |  | 13.7 | 225 |
| GUCAGCUCGUGAGGAUAUACAACACUGCUUCGGCAAUGUAUUAAGAUCACAUGAGGAUCACCCAUGUAGAAGGCACGAGCUGAU |  |  | 9.99 | 164 |
| GUCAGCUCGUGAGGAUAUACAACACUGCUUCGGCAGCGUAUUAAGAUCACAUGAGGAUCACCCAUGUAGAAGGCACGAGCUGAU |  |  | 11.7 | 206 |
| GUCAGCUCGUGAGGAUAUACAACACUGCUUCGGCAGUGUAUUAAGAUCACAUGAGGAUCACCCAUGUAGAAGGCAAGAGCUGAU |  |  | 13.2 | 227 |
| GUCAGCUCGUGAGGAUAUACAACACUGCUUCGGCAGUGUAUUAAGAUCACAUGAGGAUCACCCAUGUAGAAGGCACGAGAUGAU |  |  | 14.3 | 237 |
| GUCAGCUCGUGAGGAUAUACAUCACUGCUUCGGCAGUGUAUUAAGAGCACAUGAGGAUCACCCAUGUAGAAGGCACGAGCUGAU |  |  | 16.3 | 24.1 |
| GUCAGCUCGUGAGGAUAUACAUGUGCUGGAGACAGCACUAAUUAAUUCACAUGAGGAUCACCCAUGUAGAAGGCACGAGCUGAU |  |  | 16.2 | 19.6 |
| GUCAGCUCGUGAGGAUAUACAUGUGCUGGAUACAGCACUAUUAAGAUCACAUGAGGAUCACCCAUGUAGAAGGCACGAGCUGAU |  |  | 49.5 | 643 |
| GUCAGCUCGUGAGGAUAUACGUCACUGCUUCGGCAGUGAAAUUUCCUCACAUGAGGAUCACCCAUGUAGAAGGCACGAGCUGAU |  |  | 11.5 | 208 |
| GUCAGCUGGUGAGGAUAUACAACACUGCUUCGGCAGUGUAUUAAGAUCACAUGAGGAUCACCCAUGUAGAAGGCACGAGCUGAU |  |  | 13.1 | 207 |
| GUCCCACAUGAGGAUCACCCAUGUGAGGAUAUGGAUUCGCUGGCCGUAGCCAGUGGAUCCAGAAGGCGCGUGAU |  |  | 73.5 | 77.2 |
| GUCCGGAGGGAGAAGGGCUAGGAGGUCCAGCUUAUGUGUGUUGCAACAUGAGGAUCACCCAUGUAGCAGGAUAUCCCUUGUACA |  |  | 52.1 | 219 |
| GUCCGGCGUGUAGGAUAUGGAUCCGAUUAGGAUCCAGAAGGACAUGAGGAUCACCCAUGUACAUGUAAACAGUCAUCACCGGAA |  |  | 9.2 | 57.7 |
| GUCCUACAUGAGGAUCACCCAUGUGAGGAUAUGGUUUCGCUGGCCGUAGCCAGUGGAACCAGAAGGCGCGUGAU |  |  | 65.3 | 73.4 |
| GUCGAGUGAGGAUAUGGUGAGUAGUGCCUGAGCGCUGCUCACCAGAAGGCACAUGAGGAUCACCCAUGUAUAAC |  |  | 23.7 | 41.7 |

| Sequence | apparent Kd [1] [nM] | apparent Kd [2] [nM] | apparent Kd [3] [nM] | apparent Kd [4] [nM] |
| --- | --- | --- | --- | --- |
| GUCGGAAACGACAAUGAUAGGACUGAGGAUAUACAUAAGUUAGUCCACACAUGAGGAUCACCCAUGUAGAAGGCAGUCCUAUCU |  |  | 29.5 | 357 |
| GUCGUGUGAGGAUAUGAUUGUACGGCAGACUAGCGUCUGCUUCAGAAGGCACAUGAGGAUCACCCAUGUUUGUC |  |  | 18.6 | 34.4 |
| GUCGUGUGAGGAUAUGGAUCGACGCAGUGACAGUCAGCGACCUAGAAGGCACAUGAGGAUCACCCAUGUAUGUG |  |  | 54.6 | 97.5 |
| GUCUCACAUGAGGAUCACCCAUGUGAGGAUAUGGAUUCGCUGGCCGUAGCCAGUGGAUCCAGAAGGCGCAUGAU |  |  | 20.5 | 22 |
| GUCUUACAUGAGGAUCACCCAUGUGAGGAUAUCCCGGGCCCGGGCUUGCCCGGGCCCGGGAGAAGGCACAUGUU |  |  | 32.2 | 99.4 |
| GUCUUACAUGAGGAUCACCCAUGUGAGGAUAUGGUUUCGCUGGCCGUAGCCAGUGGAACCAGAAGGCGCAUGAU |  |  | 25.7 | 44.9 |
| GUCUUCCUAGGAUAUACAUGAGGAUCACCCAUGUACAGUUUCGUCUAGGGAUACUCGCGUAGAAGGAGGUGGAU |  |  | 20.8 | 26.5 |
| GUCUUCCUAGGAUAUACAUGAGGAUCACCCAUGUACAGUUUCGUCUUGGGAUACUCGCGUAGAAGGAGGUGGAU |  |  | 31.9 | 23.4 |
| GUGAAGAUAGCAGGAUAUAUAUUUCCUACAUGAGGAUCACCCAUGUAGGUGAUCAGCCGAGUAAAGUAGAAGGGCUAUCUUUAC | 16.1 | 10.7 |  |  |
| GUGACUUAUAGAGGAUAUUGACAUGAGGAUCACCCAUGUAUUUGGGAGUGUUCACUGAAUUCUUACGAGAAGGCUAUAAGACAC |  |  | 229 | 224 |
| GUGAGGUCAGGAUAUGCAUGGCGGGACUUGCGUCGUGGCGUGCAGAAGGGACAUGAGGAUCACCCAUGUGGAGG |  |  | 225 | 302 |
| GUGAUCGACAUGAGGAUCACCCAUGUGGAUUCGUUGAGCGGCAGAAGGCGAUGUAGAAAAGAACUCGAGGAUAUGCACGUGUCA | 7.22 | 6.76 |  |  |
| GUGCAAUGAGGAUAUACGUUGGUGGGCAUCUGUGUGCUCCUACAUGAGGAUCACCCAUGUAGAAGGCAUGUCAC |  |  | 12.5 | 15.8 |
| GUGCACAUUCGAGGAUAUCGGAGAGGACUCCUUCGAGAAGGCGAUUCGUGCCGUGUUAUUCUGGACAUGAGGAUCACCCAUGUG | 45 | 28.7 |  |  |
| GUGCAUUACGAGAAGGCGUACUGGUGAAUAUAAAACGACAAAGGUACAUGAGGAUCACCCAUGUACGAGGAUAUCGGUUUGGCU |  |  | 9.74 | 29.8 |
| GUGCAUUCGUAGAAGGGUGACAUGAGGAUCACCCAUGUGCGCUGGGCUCAGGAUGCCUCAGCGCCACAGGAUAUACGAAGCACC | 97.6 | 35.1 |  |  |
| GUGCCUUGGAAGAAGGCCGUAUGCAAAGCAUACGGAGGAUAUUCAUACCGGAAACGGACAUGAGGAUCACCCAUGUGGCACAAA | 13 | 6.24 |  |  |
| GUGCCUUGGGAGAAGGCAGUAUGCAAAGCAUUCUGAGGAUAUUCAUACCGGAAACGGACAUGAGGAUCACCCAUGUGGCACAAA | 1210 | 64.6 |  |  |
| GUGCCUUGGGAGAAGGCCGUAUGCAAAGCAUACGGAGGAUAUCCAUACCGGAAACGGACAUGAGGAUCACCCAUGUGGCACAAA | 15.1 | 6.03 |  |  |
| GUGCGGUAGGAGAAGGACAGAGGCUUCAUUACAUACAUGAGGAUCACCCAUGUAGGAUAUCCUACCUCACGCGGCCUCCUCCUG |  |  | 8.48 | 31.8 |
| GUGGAACAUGAGGAUCACCCAUGUGAGGAUAUAGGUUUUUGGGAAAAACUAGGAGAAACUAGAAGGCGCAAGAA |  |  | 29.4 | 27.6 |
| GUGGCGACGUAGAAGGGUGACAUGAGGAUCACCCAUGUGCCGAUAUUUCUCGAGAUAUGUCGGCCACAGGAUAUACGUGCCAUC | 40.1 | 56 |  |  |
| GUGGCUAGUGCAGGAUAUUGGCGCGUGUAGUGUCGAGAAGGGCACAUGAGGAUCACCCAUGUGAUCAAUCACUGCUAAGGUCGC |  |  | 6.98 | 7.69 |
| GUGGGACAUGAGGAUCACCCAUGUGGGAGGGAACGAGGAUAUGUGAGGAGCGAGAAGUGAACAGAAGGCGUGGUUG | 82.8 | 51.4 |  |  |
| GUGGUACAUGAGGAUCACCCAUGUUAGGAUAUCGCGUGAGGUUUUACUUCCGCGCGCGCGAGAAGGGACGUCUU |  |  | 26.8 | 22.8 |
| GUGGUCAGACAUGAGGAUCACCCAUGUGGAAUAAAUAACAGACAGGAUAUUAAAUAUAGGAUAUAUAAGAAGGGUCGAUUGGUG | 91.1 | 91.6 |  |  |
| GUGGUCAGACAUGAGGAUCACCCAUGUGGAAUAAAUAAGGACUAGGAUAUGGAAUAUAGGAUAUACCAGAAGGAGUGGUUGGUG | 56.4 | 60 |  |  |
